High-throughput results (PubChem BioAssay)
An excerpt weighted towards active compounds, which were near 3.1% of everything screened.
OX1R antag-1: blocks the human orexin 1 receptor; O43613; OX1R-expressing cells, FRET antagonist read-out; inhibition, % at 6.6 µM; actives 1.8% (n = 330,000); AID 485270; in the data active = inhibition mostly above about 38%, no sharp cut-off; inactive = mostly below about 40%;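 note: 0% = agonist challenge alone and 100% = reference antagonist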
Target sequence (O43613 whole entry, looked up): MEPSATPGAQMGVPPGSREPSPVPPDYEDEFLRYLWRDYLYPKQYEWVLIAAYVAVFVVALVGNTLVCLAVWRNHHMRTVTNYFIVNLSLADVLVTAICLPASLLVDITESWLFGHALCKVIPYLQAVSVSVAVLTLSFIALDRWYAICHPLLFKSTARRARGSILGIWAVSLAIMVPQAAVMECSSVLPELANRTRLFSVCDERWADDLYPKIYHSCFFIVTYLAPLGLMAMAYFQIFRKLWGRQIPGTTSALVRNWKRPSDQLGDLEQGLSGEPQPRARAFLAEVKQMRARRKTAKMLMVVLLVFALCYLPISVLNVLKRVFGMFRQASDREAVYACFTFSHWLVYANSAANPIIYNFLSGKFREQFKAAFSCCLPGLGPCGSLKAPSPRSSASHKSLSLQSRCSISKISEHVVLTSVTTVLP
GPR7 antagonist: antagonists of human GPR7 (neuropeptides B/W receptor 1); AID 1861; P48145; actives 1.1% (n = 290,000); GPR7-expressing cells, fluorescence antagonist assay; inhibition, % at 4.4 µM; in the data active = inhibition above about 16%, passing the limit was not always enough;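 note: cells stimulated with the agonist NPW; 0% = agonist with vehicle and 100% = vehicle without agonist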
OX1R antag-2: antagonists of human orexin 1 receptor | actives 0.43% (n = 330,000) | O43613 | CHO/OX1R cells, Fluo-8 calcium fluorescence, orexin A | inhibition, % at 5 µM;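 active = inhibition above its plate's threshold, mean inhibition of all tested compounds on the plate plus 3 SD, cut at about 37% in these data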;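 note: 0% = orexin A challenge wells and 100% = SB-334867-A antagonist wells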
CHO parental Ca: signal in parental CHO cells, OX1R antagonist counter-screen | inhibition, % at 5.6 µM | parental CHO-K1, ATP-induced calcium, Fluo-8 fluorescence | actives 0.63% (n = 330,000);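 active = inhibition above that plate's mean sample inhibition plus 3 SD, cut at about 26% in these data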;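 note: 0% = ATP-challenged DMSO wells and 100% = DMSO wells without ATP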
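Material: Parental CHO cells | Reagent: ATP | Compound dosing: Single nominal dose of 5.6 µM per compound | Detection: Intracellular calcium via Fluo-8 no-wash fluorescent dye | Read-out: % inhibition of ATP-induced calcium mobilization | Benchmarks: Low control ATP plus DMSO, high control DMSO only | Replicates: Singlicate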
GalR3 antag: human GalR3 antagonism. HEK293 GalR3-CNG cAMP membrane potential fluorescence; galR3 body fused to GalR1 C-terminus. inhibition, % at 3 µM. actives 0.44% (n = 360,000);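 active = inhibition above the screen-wide average plus 3 SD, cut at about 13% in these data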;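 note: forskolin and galanin both at EC90 stimulate the cells; cAMP rise reported by CNG channel membrane potential dye signal; 0% = forskolin plus galanin with DMSO and 100% = forskolin alone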
Target sequence (O60755 1-299 limits assumed): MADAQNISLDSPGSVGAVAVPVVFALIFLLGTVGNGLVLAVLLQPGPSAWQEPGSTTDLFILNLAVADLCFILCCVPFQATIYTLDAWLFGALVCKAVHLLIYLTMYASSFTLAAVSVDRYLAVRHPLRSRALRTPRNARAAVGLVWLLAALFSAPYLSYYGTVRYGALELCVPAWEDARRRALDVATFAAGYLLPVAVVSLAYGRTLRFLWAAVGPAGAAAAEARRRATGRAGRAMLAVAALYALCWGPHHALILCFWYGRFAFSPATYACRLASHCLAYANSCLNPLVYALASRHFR
OX1R HTRF confirm: confirmation of human orexin 1 receptor antagonists, HTRF format; shares compounds with OX1R antag-1; OX1R-expressing cells, HTRF antagonist assay; inhibition, % at 6.6 µM; actives 49% (n = 1,800); AID 492964; in the data active = inhibition above about 55%;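 note: CHO cells expressing OX1R stimulated with orexin A at about EC80; 0% = agonist challenge alone and 100% = reference antagonist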
CHO-K1 HTRF cnt: signal in parental CHO-K1 cells, OX1R antagonist counter-screen; HTRF counterscreen; inhibition, % at 6.6 µM; AID 493232; shares compounds with OX1R antag-1; actives 48% (n = 1,800); in the data active = inhibition above about 17%;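 note: 0% = agonist challenge with vehicle and 100% = vehicle alone without agonist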
An asterisk follows results filed as active; nt = no result given.

SMILES | OX1R antag-1 | GPR7 antagonist | OX1R antag-2 | CHO parental Ca | GalR3 antag | OX1R HTRF confirm | CHO-K1 HTRF cnt
Cc1[nH]n(-c2ccccc2)c(=O)c1/C=N/Nc1nncc(-c2ccccc2)n1 | 80* | 0 | 2 | -14 | -9 | 24 | 10
Cc1ccc(C(=O)OCC(=O)c2ccc(S(=O)(=O)N3CCCCC3)cc2)o1 | 12 | nt | -5 | -6 | -4 | nt | nt
CCc1nc2ccc(C(=O)Nc3cc(-c4ccccc4)ccc3OC)cn2c1N(C)C(=O)c1cccc(OC)c1 | nt | nt | nt | nt | -2 | nt | nt
Cc1cc(C)c(C(=O)CSc2nnc(C)c(=O)[nH]2)cc1C | 14 | -12 | -13 | -11 | -9 | nt | nt
O=S(=O)(NCCC1CC1(Cl)Cl)c1ccccc1 (centres undefined) | 13 | -4 | -1 | -3 | -4 | nt | nt
CSCCC(NC(=O)c1ccc([N+](=O)[O-])cc1Cl)C(=O)OCC(=O)C12CC3CC(CC(C3)C1)C2 (centres undefined) | 8 | 10 | -14 | -8 | -3 | nt | nt
Cc1cccn2c(=O)c3cc(C(=O)NCc4ccco4)c(=N)n(C4CCCCC4)c3nc12 | 35 | 6 | -16 | -25 | nt | nt | nt
O=[N+]([O-])c1ccc(Sc2ncc3ccccn23)nc1 | 20 | -1 | 4 | -9 | 10 | nt | nt
COCCNCC(=O)Nc1ccc(C)c(S(=O)(=O)N2CCCCC2)c1 | 100* | 0 | -37 | -17 | -4 | 17 | 6
CC(NC(=O)c1cc(Br)cs1)C1CCCO1 (centres undefined) | 13 | -12 | -3 | 1 | -10 | nt | nt
CCOC(=O)C1C(=O)C(=O)N(Cc2ccccc2)C1C(=O)OCC (centres undefined) | nt | nt | nt | nt | -6 | nt | nt
CC(=O)Nc1ccc(S(=O)(=O)N2CCC(N3CCCCCC3)CC2)cc1 | 9 | -2 | -20 | -8 | -1 | nt | nt
CC1(C)CC(NS(=O)(=O)c2ccc(F)cc2)CC(C)(C)N1 | 86* | -2 | -2 | -8 | 6 | 20 | -2
Cc1ccccc1Nc1cc(C(=O)NCc2ccco2)c2ccccc2n1 | 83* | -12 | 7 | -17 | -2 | 50 | 3
O=C1CN(S(=O)(=O)c2ccc([N+](=O)[O-])cc2)CC(=O)N1 | 77* | -3 | -7 | -8 | -2 | 40 | 66*
O=C1C(=O)N(CCCn2ccnc2)C(c2cccnc2)/C1=C(/O)c1ccc(Br)cc1 (centres undefined) | nt | -14 | nt | nt | nt | nt | nt
CC1(C)CC(NC(=O)c2cc([N+](=O)[O-])cc([N+](=O)[O-])c2)CC(C)(C)N1 | 98* | -5 | -2 | -6 | -4 | 78* | 78*
O=C(Nc1ccc2oc(-c3ccccc3)nc2c1)C1CCCO1 (centres undefined) | 98* | -5 | 12 | -10 | -6 | 46 | 11
Cc1cc(CNC(=O)COc2ccc(F)cc2F)c2ccccc2n1 | 30 | -16 | -7 | -10 | 0 | nt | nt
O=C1c2cc(S(=O)(=O)N(CCO)CCO)ccc2-c2ccc(S(=O)(=O)N(CCO)CCO)cc21 | 111* | nt | -6 | 3 | 0 | 71* | 72*
COc1ccc2nc(Nc3nc(C)c(C(C)=O)s3)sc2c1 | 81* | -6 | 4 | -24 | -3 | 52 | 2
CCOc1ccc(C(=O)Nc2ccc3c(c2)C(=O)NC3=O)cc1 | 8 | -10 | -4 | -1 | 1 | nt | nt
O=C(NCCN1CCOCC1)c1cc([N+](=O)[O-])ccc1Cl | 23 | -13 | -13 | -5 | -9 | nt | nt
COc1ccccc1OCC(=O)N/N=C1/C=C(C)CC1 | 27 | -8 | -10 | 1 | -6 | nt | nt
CC(C)(CO)NC(=O)c1ccc2c(c1)C(=O)c1ccccc1-2 | 21 | -9 | -21 | -14 | -4 | nt | nt
SMILES | OX1R antag-1 | GPR7 antagonist | OX1R antag-2 | CHO parental Ca | GalR3 antag | OX1R HTRF confirm | CHO-K1 HTRF cnt
Cc1cc(C)c2[nH]c3nc(SCC(=O)O)nnc3c2c1 | 104* | -22 | 1 | -9 | -8 | 26 | 14
Cc1ccc(-n2ccc(=O)c(C(=O)Nc3ccc(S(=O)(=O)Nc4onc(C)c4C)cc3)n2)cc1 | 8 | -6 | -4 | 0 | -9 | nt | nt
O=C(CN1CCOCC1)Nc1cc([N+](=O)[O-])ccc1Cl | 79* | -10 | -5 | -4 | -2 | 31 | 35*
Cc1ccc(C(C)C)c(OCC(=O)c2c(O)c3ccccc3oc2=O)c1 | 82* | -8 | -14 | -8 | 0 | 36 | 2
O=[N+]([O-])c1ccc(/C=N/n2cn[nH]c2=S)cc1 | 109* | -13 | -11 | -2 | 1 | 60* | 74*
O=C(c1ccccc1)c1ccc(Oc2ccc([N+](=O)[O-])cc2[N+](=O)[O-])cc1 | nt | nt | nt | nt | -6 | nt | nt
COc1cccc(/C=N/NC(=O)c2cc3c(OC)c(OC)ccc3[nH]2)c1OC | nt | 8 | nt | nt | -4 | nt | nt
Cc1cccn2c(=O)c3cc(C#N)c(=NC(=O)c4ccccc4)n(Cc4ccco4)c3nc12 | 88* | nt | -18 | -10 | 0 | 52 | 41*
COc1ccccc1N(CC(=O)NCCSc1ccccc1)S(=O)(=O)c1ccccc1 | 81* | -6 | 22 | -23 | -5 | 60* | 3
COc1ccc(/C=C/C(=O)O/N=C(\N)c2ccccc2)cc1OC | 81* | -10 | -4 | -23 | -2 | 26 | 9
CN(CCO)c1cc(N2CCN(C(=O)c3ccco3)CC2)c2nonc2c1[N+](=O)[O-] | 107* | 12 | 2 | 3 | -3 | 43 | 48*
COc1cccc(CN2CC(C(=O)N3CCCO3)CCC2=O)c1 (centres undefined) | 4 | 1 | -11 | 3 | -7 | nt | nt
Cc1cc(=O)oc2cc(Oc3ccc([N+](=O)[O-])cc3[N+](=O)[O-])ccc12 | 89* | -8 | -11 | -2 | 1 | 59* | 71*
c1ccc(N2CCN(c3ncnc4c3oc3ccccc34)CC2)cc1 | 90* | -10 | 26 | -21 | -6 | 65* | -28
NC(=O)Cc1nc(-c2ccc([N+](=O)[O-])cc2)cs1 | 78* | -5 | -15 | -3 | -2 | 54 | 33*
N=c1c(C(=O)NCc2ccco2)cc2c(=O)n3ccccc3nc2n1CCc1ccccc1 | 114* | -11 | -32 | -28 | -6 | 51 | 42*
CCN(C(=O)COC(=O)c1ccccc1NCc1ccco1)c1c(N)n(Cc2ccccc2)c(=O)[nH]c1=O | nt | nt | nt | nt | -4 | nt | nt
Cc1csc(NC(=O)CSCC(=O)O)c1-c1nc2ccccc2s1 | 83* | 6 | 23 | -8 | 1 | 88* | 15
Cc1ccc(O)c(NC(=O)c2cc(-c3ccccc3Cl)on2)c1 | 90* | 6 | 16 | -3 | -8 | 83* | 7
O=C(CCC(=O)NNC(=O)c1ccc([N+](=O)[O-])cc1)NCc1ccccc1 | 91* | -3 | -18 | -12 | 0 | 33 | 39*
CSc1nncn1/N=C/c1ccc([N+](=O)[O-])cc1 | 90* | -14 | -1 | -5 | -5 | 46 | 46*
O/N=C/c1cn(-c2ccccc2)nn1 | 4 | 11 | -12 | -8 | -4 | nt | nt
